The values that follow come from PubChem BioAssay.

Activity calls are given as the source filed them.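 The calls were made as follows, unless noted: active = mean duplicate potentiation above the buffer control mean plus 5 SD of buffer wells; inactive = the rest.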

The nature of assay [1]: thallium flux activation in parental CHO cells, counter-screen for KCNQ1 potentiator project (AID 493006;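 active = duplicate-averaged activation above buffer control mean plus 5 SD of those controls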;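 as to activation: fluorescence ratio of max minus min over baseline after K+ and Tl+ depolarization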). The conditions noted are these: parental CHO-K1 cells, FluxOR thallium flux, at 10 µM; active compounds read high. The method, boiled down: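 Material: parental CHO-K1 cells, FluxOR dye-loaded; Also added: Potassium/thallium depolarization pulse; Schedule: overnight 37 °C plating, 90 min dye, 20 min dark compound; Signal: kinetic FluxOR fluorescence, 10 s baseline, 110 s after stimulus.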
A general note: Counterscreens check selectivity or assay interference.

Assay [2] deals with Potassium voltage-gated channel subfamily KQT member 1 (Homo sapiens) (UniProt P51787). Description: KCNQ1 potassium channel potentiators, confirmation, FluxOR thallium flux, CHO cells, duplicates (AID 493007;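 active = potentiation averaged over duplicate wells exceeding buffer-only control mean by more than 3 SD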;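 as to outcome: cells depolarized by a potassium plus thallium sulfate stimulus after compound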). The conditions noted are these: KCNQ1 cell line, FluxOR thallium flux fluorescence, at 10 µM; active compounds read high, % of reference activator effect, buffer zero. Put shortly:
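System: KCNQ1-expressing CHO cell line; technique: kinetic thallium influx fluorescence with FluxOR dye, 10 s baseline, 110 s post-stimulus; timing: dye 90 min then compound 20 min, both at room temperature; controls: buffer-only wells as 0% and R-L3 activator as 100%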

For assay [3], the target named is Potassium voltage-gated channel subfamily KQT member 2 (Rattus norvegicus) (UniProt O88943). In words: rat KCNQ2 channel potentiation, selectivity assay for KCNQ1 potentiator project, KCNQ2-CHO-K1 cells (AID 493009).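 Also: assay conditions were tuned for KCNQ1 rather than KCNQ2 modulators; signal is max minus min fluorescence divided by baseline after thallium stimulus.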 To be noted: FluxOR thallium flux fluorescence, at 10 µM; active compounds read high, scaled: buffer 0, activator control 100.
Chain of Potassium voltage-gated channel subfamily KQT member 2 (Rattus norvegicus) (O88943 whole entry, looked up): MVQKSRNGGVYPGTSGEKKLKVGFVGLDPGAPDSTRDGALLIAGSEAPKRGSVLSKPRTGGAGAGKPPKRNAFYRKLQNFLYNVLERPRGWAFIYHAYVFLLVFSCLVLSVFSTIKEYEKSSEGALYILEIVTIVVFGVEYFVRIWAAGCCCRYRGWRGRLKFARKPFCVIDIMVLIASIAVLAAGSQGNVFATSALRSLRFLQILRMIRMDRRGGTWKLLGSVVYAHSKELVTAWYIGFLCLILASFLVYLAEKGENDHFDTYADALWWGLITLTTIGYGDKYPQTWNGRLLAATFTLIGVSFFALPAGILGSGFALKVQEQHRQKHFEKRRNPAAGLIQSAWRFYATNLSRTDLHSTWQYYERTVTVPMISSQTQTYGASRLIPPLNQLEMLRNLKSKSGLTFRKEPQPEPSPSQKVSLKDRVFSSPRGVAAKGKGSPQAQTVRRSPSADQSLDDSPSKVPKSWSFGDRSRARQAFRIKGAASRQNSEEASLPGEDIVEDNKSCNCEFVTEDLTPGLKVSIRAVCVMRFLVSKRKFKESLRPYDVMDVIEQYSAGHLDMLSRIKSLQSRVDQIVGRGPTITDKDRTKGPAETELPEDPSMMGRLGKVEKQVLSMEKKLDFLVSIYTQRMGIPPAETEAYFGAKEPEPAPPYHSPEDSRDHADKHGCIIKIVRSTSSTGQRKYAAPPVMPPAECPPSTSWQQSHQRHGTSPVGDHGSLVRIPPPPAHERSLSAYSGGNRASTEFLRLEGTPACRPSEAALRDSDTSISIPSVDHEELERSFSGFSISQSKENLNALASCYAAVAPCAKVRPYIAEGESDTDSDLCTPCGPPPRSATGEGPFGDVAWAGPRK
Assay [4] has as its target Potassium voltage-gated channel subfamily KQT member 1 (Homo sapiens) (UniProt P51787). Description: KCNQ1 channel current potentiators, confirmation, orthogonal assay for KCNQ1 potentiator project, IonWorks patch clamp, KCNQ1-CHO cells (AID 493184;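 active = current rise at least 3 SD above the untreated control mean in each of two repeat wells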;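 as to current potentiation: percent change of the same well's current before compound addition so 0% = no change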). To be noted: automated patch clamp current, at 10 µM; active compounds read high. The method, boiled down:
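Test system: KCNQ1-expressing CHO cells. Medium: pH 7.4 external bath. Probe or stimulus: voltage step from -90 mV holding to +40 mV, 2,000 ms. Compound: 10 µM final, single point. Detection: automated perforated-patch electrophysiology. Read-out: percent current increase versus pre-compound level. Repeats: two replicates.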
A general note: Patch clamp records ionic current or voltage across a cell membrane.

Chain of Potassium voltage-gated channel subfamily KQT member 1 (Homo sapiens) (P51787 whole entry, looked up): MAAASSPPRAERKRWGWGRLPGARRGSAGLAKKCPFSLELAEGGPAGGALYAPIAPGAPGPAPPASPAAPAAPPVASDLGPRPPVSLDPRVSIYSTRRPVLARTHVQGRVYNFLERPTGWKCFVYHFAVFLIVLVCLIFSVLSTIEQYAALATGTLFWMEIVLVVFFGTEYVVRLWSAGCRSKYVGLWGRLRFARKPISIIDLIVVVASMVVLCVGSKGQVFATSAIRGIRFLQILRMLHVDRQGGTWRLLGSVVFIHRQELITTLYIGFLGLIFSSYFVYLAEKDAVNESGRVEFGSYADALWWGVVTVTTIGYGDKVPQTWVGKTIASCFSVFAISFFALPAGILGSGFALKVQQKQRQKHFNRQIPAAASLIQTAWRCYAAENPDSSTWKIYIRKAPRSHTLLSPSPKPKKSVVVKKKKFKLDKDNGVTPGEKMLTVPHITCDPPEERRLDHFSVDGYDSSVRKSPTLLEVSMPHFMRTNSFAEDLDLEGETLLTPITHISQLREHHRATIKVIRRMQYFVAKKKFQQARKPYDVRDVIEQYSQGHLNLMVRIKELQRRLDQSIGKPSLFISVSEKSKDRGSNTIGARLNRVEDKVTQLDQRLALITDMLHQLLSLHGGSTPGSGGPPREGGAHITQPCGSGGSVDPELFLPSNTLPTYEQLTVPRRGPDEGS

In the case of `Cc1ccc(C2C(/C=C3/SC(=S)NC3=O)=C(c3cccs3)Oc3ccccc32)cc1` (stereo not drawn), the activation in assay [1] is 142% (active). Further, the potentiation in assay [2] was 33% (active). The outcome in assay [3] and in assay [4] was inactive.

With `COc1ccc(NC2=NC3(CCCCC3)N=C(N)N2)cc1`, the outcome in assay [1], in assay [2], in assay [3] and in assay [4] was inactive.

`CCC(C)CCCCCCCCCCC(=O)O` (stereo not drawn): the activation in assay [1] is 382% (active). The potentiation in assay [2] is 318% (active); in assay [3], 302% (active). Also, the result in assay [4] was inactive.

On to `C=CCNC(=S)Nc1sc2c(c1C(=O)OCC)CC(C(C)C)OC2` (stereo not drawn), for which the activation in assay [1] is 268% (active). The potentiation in assay [2] was 132% (active); in assay [3], 246% (active). In addition, the result in assay [4] was inactive.

Turning to `COc1cccc(-c2c(NC(=O)c3ccco3)n(-c3ccc(C)cc3)nc(C)c2=O)c1`, the result in assay [1], in assay [2], in assay [3] and in assay [4] was inactive.

With `CC(=O)N1N=C(c2ccccc2OC(=O)/C=C/c2ccccc2)CC1c1ccccc1` (stereo not drawn), the result in assay [1], in assay [2], in assay [3] and in assay [4] was inactive.

Turning to `O=C(Nc1nnc(-c2ccc3c(c2)CCCC3)o1)c1c(F)cccc1F`, the activation in assay [1] is 148% (active). The potentiation is 25% (active) in assay [2] and 182% (active) in assay [3]. The current potentiation in assay [4] was 20.7% (active).

Turning to `O=C(Nc1ccc2[nH]c(=S)sc2c1)c1ccccc1`, the result in assay [1] and in assay [4] was inactive. Further, the values for the potentiation in assay [2] and in assay [3] were 52% (active) and 154% (active), respectively.

Take `CC(=O)CSc1ncnc2sc3c(c12)CCC(C)C3` (stereo not drawn): in assay [1], the activation was 474% (active). For the same compound, the potentiation in assay [2] is 154% (active); in assay [3], 406% (active). In addition, the outcome in assay [4] was inactive.

Turning to `COC(=O)c1c(N)sc2c1CCN(c1ncc(C(F)(F)F)cc1Cl)C2`, the result in assay [1], in assay [2] and in assay [4] was inactive. Besides, the potentiation in assay [3] is 142% (active).

On to `COc1ccccc1-c1nc(C#N)c(N2CC(C)CC(C)C2)o1` (stereo not drawn), for which the result in assay [1], in assay [2], in assay [3] and in assay [4] was inactive.

For the compound `CCOC(=O)Cc1csc(NC(=S)NC(=O)c2ccc(F)cc2)n1`, the outcome in assay [1], in assay [2], in assay [3] and in assay [4] was inactive.

On to `CCc1nnc(NC(=O)CCC(=O)N2CCN(C3CCCCC3)CC2)s1`, for which the outcome in assay [1], in assay [2], in assay [3] and in assay [4] was inactive.

With `CC(=O)Nc1ccc(NC(=O)c2cccc(C(=O)OC(C)C)n2)cc1`, the outcome in assay [1], in assay [2], in assay [3] and in assay [4] was inactive.

Take `Cc1ccc(Sc2ccc(CN3CCCC3)cc2[N+](=O)[O-])cc1`: the outcome in assay [1], in assay [2], in assay [3] and in assay [4] was inactive.

In the case of `CN(c1ccccc1)S(=O)(=O)c1ccc(NC(=O)c2nc(S(C)(=O)=O)ncc2Cl)cc1`, the outcome in assay [1], in assay [2], in assay [3] and in assay [4] was inactive.

As for `O=C(N/N=C/c1ccccn1)c1cc(-c2ccc(Br)cc2)nc2ccccc12`, the activation in assay [1] was 142% (active). For the same compound, the potentiation in assay [2] was 51.5% (active); in assay [3], 174% (active). Also, the result in assay [4] was inactive.

For `Cc1ccc2nc(N3CCN(Cc4ccc(F)cc4)C3=O)c(C)cc2c1`, the result in assay [1], in assay [2], in assay [3] and in assay [4] was inactive.

Regarding `CN(C)c1ccc(NC(=O)COC(=O)c2cc(Cl)ccc2[N+](=O)[O-])cc1`, the outcome in assay [1], in assay [2], in assay [3] and in assay [4] was inactive.

As to `Cc1cc(C(=O)CSc2nnc(N)s2)c(C)n1C1CC1`, the result in assay [1], in assay [2], in assay [3] and in assay [4] was inactive.

Turning to `Cc1cccc(CC2CC(=O)N(c3ccc(C)cc3Br)C2=O)c1` (stereo not drawn), the outcome in assay [1], in assay [2], in assay [3] and in assay [4] was inactive.

As to `CN(C(=O)c1cc(COc2c(F)cccc2F)on1)C1CCOC1` (stereo not drawn), the result in assay [1], in assay [2], in assay [3] and in assay [4] was inactive.

As for `O=C(CNC(=O)C(c1ccccc1)c1ccccc1)N/N=C/c1ccc(O)cc1O`, the result in assay [1], in assay [2], in assay [3] and in assay [4] was inactive.

Regarding `COC(=O)c1sccc1NC(=O)CSc1ccccc1NS(=O)(=O)c1ccc(Cl)cc1`, the outcome in assay [1], in assay [3] and in assay [4] was inactive. Also, the potentiation in assay [2] was 17.5% (active).

With `Cc1nnc(SCC(=O)N(Cc2ccccc2)C(C)C)n1-c1ccccc1`, the outcome in assay [1], in assay [2], in assay [3] and in assay [4] was inactive.

As to `O=C1c2cccc3cccc(c23)C(=O)N1c1cccc(O)c1`, the result in assay [1], in assay [2], in assay [3] and in assay [4] was inactive.

In the case of `Cc1ccc(-c2cc(-c3n[nH]c(=S)o3)c3ccccc3n2)cc1`, the activation in assay [1] was 468% (active). Moreover, the potentiation is 260% (active) in assay [2] and 512% (active) in assay [3]. Besides, the current potentiation in assay [4] is 18.8% (active).

As for `C/C(=N\NC(=O)c1cc2ccccc2cc1O)c1ccccn1`, the activation in assay [1] is 157% (active). The potentiation was 38.5% (active) in assay [2] and 169% (active) in assay [3]. Moreover, the current potentiation in assay [4] is 21.5% (active).

Take `O=C1c2ccccc2NC(c2ccc(Br)s2)N1O` (stereo not drawn): the activation in assay [1] was 282% (active). Besides, the potentiation in assay [2] was 57% (active); in assay [3], 252% (active). The outcome in assay [4] was inactive.

As to `Cc1csc(=O)n1CCC(=O)OCC(=O)NCc1ccc(F)cc1`, the result in assay [1], in assay [2] and in assay [4] was inactive. For the same compound, the potentiation in assay [3] was 186% (active).

On to `Cc1[nH][nH]c(=O)c1C(c1ccc(-c2ccc(F)cc2)o1)c1c(C)[nH][nH]c1=O`, for which the outcome in assay [1], in assay [2], in assay [3] and in assay [4] was inactive.

Turning to `Oc1c(Cl)cc(Cl)cc1C=Nc1ccc2c(c1)OCCO2`, the activation in assay [1] was 174% (active). Also, the potentiation in assay [2] is 25.5% (active). For the same compound, the result in assay [3] and in assay [4] was inactive.
